Rows were chosen to be rich in hits. Some 2.3% of all compounds tested hit in one or more screens of this group.
TRPC4 PAM – positive allosteric modulators of TRPC4, primary screen, cell-based, mouse TRPC4beta, HEK293 mu-opioid, Fluo-4 calcium; Short transient receptor potential channel 4 (Mus musculus), Q9QUQ5; DAMGO EC20, Fluo-4 Ca2+ flux; hits give high values; B-score at 10 µM; 310,000 tested, 0.42% active; AID 2227, 2009;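 active = B-score of calcium response area above 5 SD of library B-scores, with initial fluorescence ratio within 5 SD of library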
TRPC6 inh – mouse TRPC6 channel inhibitors, primary screen, cell-based, HEK293, membrane potential dye; ACh-evoked depolarization; hits give low values; 310,000 tested, 1.1% active; Short transient receptor potential channel 6 (Mus musculus), Q61143; B-score at 10 µM; AID 2553, 2010;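 active = B-score under library mean minus 3 SD, initial fluorescence not abnormally high, positive integrated signal ratio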;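 note: B-score derived from integrated fluorescence ratio over the kinetic read; more negative B-score means stronger inhibition of depolarization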
Target sequence (Q61143 whole entry, looked up): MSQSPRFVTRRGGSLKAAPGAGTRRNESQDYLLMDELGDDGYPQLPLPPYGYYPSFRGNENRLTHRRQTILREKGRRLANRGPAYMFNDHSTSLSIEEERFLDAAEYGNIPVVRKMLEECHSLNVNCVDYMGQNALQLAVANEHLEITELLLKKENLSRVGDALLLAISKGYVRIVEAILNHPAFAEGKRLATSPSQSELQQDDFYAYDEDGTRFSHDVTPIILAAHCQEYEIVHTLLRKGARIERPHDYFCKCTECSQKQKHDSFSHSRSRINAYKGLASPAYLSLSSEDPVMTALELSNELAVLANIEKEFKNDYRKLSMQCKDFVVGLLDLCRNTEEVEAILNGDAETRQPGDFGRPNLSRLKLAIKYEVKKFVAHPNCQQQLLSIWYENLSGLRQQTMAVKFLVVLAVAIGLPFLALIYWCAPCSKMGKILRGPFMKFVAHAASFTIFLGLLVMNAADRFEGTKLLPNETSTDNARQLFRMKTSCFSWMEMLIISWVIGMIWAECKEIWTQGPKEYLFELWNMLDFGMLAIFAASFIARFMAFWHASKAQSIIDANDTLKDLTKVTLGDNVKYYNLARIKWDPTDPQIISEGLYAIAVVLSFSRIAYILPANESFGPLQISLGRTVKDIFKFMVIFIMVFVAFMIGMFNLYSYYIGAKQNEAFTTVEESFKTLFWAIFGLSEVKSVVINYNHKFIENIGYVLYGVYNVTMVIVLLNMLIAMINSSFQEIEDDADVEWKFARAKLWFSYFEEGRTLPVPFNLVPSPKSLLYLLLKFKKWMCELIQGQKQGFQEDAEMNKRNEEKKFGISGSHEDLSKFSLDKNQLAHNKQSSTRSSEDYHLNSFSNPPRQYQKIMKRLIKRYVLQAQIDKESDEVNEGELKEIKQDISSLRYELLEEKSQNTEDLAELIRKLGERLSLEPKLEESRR
TRPC6 activator – mouse TRPC6 channel activators, primary screen, cell-based, HEK293, membrane potential dye; Short transient receptor potential channel 6 (Mus musculus), Q61143; HEK293-TRPC6 membrane potential dye fluorescence; hits give high values; B-score at 10 µM; 310,000 tested, 0.13% active;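 active = B-score of the integrated fluorescence ratio above library mean plus 3 SD, and starting fluorescence ratio within library mean plus 5 SD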;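 note: higher score means more depolarization so channel activation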
TRPC4 agonist – activators of mouse TRPC4 channel, primary screen, Fluo4 calcium, HEK293 TRPC4beta/mu-opioid cells; Short transient receptor potential channel 4 (Mus musculus), Q9QUQ5; Fluo4 calcium fluorescence; hits give high values; B-score at 10 µM; 310,000 tested, 0.49% active;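 active = B-score above 5 SD of library B-scores, and initial fluorescence ratio not above library mean plus 5 SD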;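 note: positive B-score marks a calcium rise read as TRPC4 activation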
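Material: TRPC4beta and mu-opioid receptor HEK293 stable cells | Incubation: 45 min room-temperature Fluo4 loading, 110 s read | Detection: Kinetic Fluo4 calcium fluorescence | Measure: Integrated baseline-normalised fluorescence ratio, converted to per-well B score | Benchmarks: Low control buffer alone, high control maximal DAMGO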
TRPC4 block – inhibitors of mouse TRPC4 channel, primary screen, Fluo4 calcium, HEK293 TRPC4beta/mu-opioid cells | AID 2247, 2010 | Short transient receptor potential channel 4 (Mus musculus), Q9QUQ5 | DAMGO-evoked Fluo4 calcium flux; hits give low values | B-score at 10 µM | 300,000 tested, 0.39% active;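 active = B-score over 3 SD under the library average, no early fluorescence shift, positive overall ratio signal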
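Assay system: HEK293 cells with stable TRPC4beta plus mu-opioid receptor expression. Dosing: single dose. Measured by: Fluo4 Ca2+ flux fluorescence. Also added: DAMGO in two steps, submaximal then maximal. Read-out: B score from integrated Fluo4 fluorescence ratio.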
TRPC4 sel inh 2 – second check of whether TRPC6 inhibitors also affect mouse TRPC4; shares compounds with TRPC6 inh; HEK293 TRPC4/MOR, membrane potential dye fluorescence; channel activated by saturating DAMGO dose; 920 tested, 42% active; inhibition, % at 10 µM;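 active = compounds whose fluorescence signal differed from control wells by over 3 SD, either direction, in both duplicate plates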
TRPC4 spec – mouse TRPC4 modulation by TRPC6 hits, confirmation, selectivity assay for TRPC6 inhibitor project, cell-based, HEK293 TRPC4/mu-opioid, membrane potential dye. 920 tested, 61% active. AID 2777, 2010. membrane potential fluorescence. shares compounds with TRPC6 inh. activity change, negative = inhibition, % at 10 µM;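 active = rise or fall in signal beyond 3 SD of buffer-only wells in both replicate plates, either sign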;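 note: integrated kinetic ratio of fluorescence range over baseline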
HEK293 MPD ctr 2-1 – nonspecific membrane potential effects, parental HEK293, confirmation, counter-screen for TRPC6 inhibitor project, cell-based, second counter screen | parental HEK293 membrane potential dye fluorescence; maximal acetylcholine challenge after compound addition | AID 2779, 2010 | 920 tested, 31% active | shares compounds with TRPC6 inh | signal change vs control, % at 10 µM;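 active = membrane potential signal moving either way by over 3 SD of the maximum-effect control, in both duplicate plates, meaning non-specific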
HEK293 MPD ctr-1 – membrane potential modulation in parental HEK293, confirmation, counter-screen for TRPC6 inhibitor project, cell-based | shares compounds with TRPC6 inh | parental HEK293 membrane potential dye fluorescence | membrane potential signal change, % at 10 µM | 920 tested, 60% active;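 active = membrane potential signal shifting up or down by more than 3 SD of buffer-only wells, on both duplicate plates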
HEK293 MPD ctr-2 – parental HEK293 membrane potential modulation, confirmation, counter-screen for TRPC6 modulator project, cell-based; shares compounds with TRPC6 inh; membrane potential dye fluorescence; membrane potential signal change, % at 10 µM; 2,400 tested, 51% active; AID 488924, 2010;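 active = membrane potential signal moves up or down beyond 5 SD from buffer-only wells, on both duplicate plates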
HEK293 MPD ctr 2-2 – second check of TRPC6 modulator effects in parental HEK293 cells | shares compounds with TRPC6 inh | membrane potential dye fluorescence; after compound, maximal acetylcholine stimulation | inhibition, % at 10 µM | 2,400 tested, 14% active | AID 488926;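 active = membrane potential signal drops by more than 5 SD from the mean control signal, in both duplicate plates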
TRPC4/MOR mod – TRPC4 modulation by TRPC6 hit compounds, confirmation, selectivity assay for TRPC6 modulator project, cell-based, HEK293 TRPC4/mu-opioid, membrane potential dye, mouse; shares compounds with TRPC6 inh; membrane potential fluorescence; percent change from control (negative = decrease, positive = increase), % at 10 µM; 2,400 tested, 69% active;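 active = membrane potential signal moved up or down beyond 5 SD of buffer control wells, in both duplicate plates, actives on both sides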
TRPC4/MOR inh 2 – second check of whether TRPC6 modulators also affect mouse TRPC4 | shares compounds with TRPC6 inh | HEK293 TRPC4/mu-opioid, membrane potential dye fluorescence; stimulated with maximal-effect DAMGO | inhibition, % at 10 µM | 2,400 tested, 55% active;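 active = drop in membrane potential signal beyond 5 SD of the control wells in both duplicate plates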;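 note: TRPC4 counter screen for TRPC6 hits run under conditions tuned for TRPC6 not TRPC4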
TRPC6 inh conf – mouse TRPC6 channel inhibitors, confirmation, HEK293 cells, membrane potential dye, duplicate. AID 488960, 2010. inhibition, % at 10 µM. ACh-evoked depolarization. 3,300 tested, 43% active. shares compounds with TRPC6 inh;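 active = fluorescence ratio falls more than 5 SD below the full-stimulation control mean, in both duplicate runs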;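 note: integrated fluorescence ratio of peak minus minimum over baseline after agonist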
TRPC6 act confirm – mouse TRPC6 channel activators, confirmation, HEK293 cells, membrane potential dye, duplicate. AID 488961, 2010. HEK293-TRPC6 membrane potential dye fluorescence, FDSS. shares compounds with TRPC6 inh. activation, % at 10 µM. 2,800 tested, 11% active;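 active = ratio signal rise beyond 5 SD above unstimulated control wells' mean, seen in both duplicate runs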
Hits are given with their value; – = inactive; · = not tested or not shown.

SMILES	TRPC4 PAM	TRPC6 inh	TRPC6 activator	TRPC4 agonist	TRPC4 block	HEK293 MPD ctr-2	HEK293 MPD ctr 2-2	TRPC4/MOR mod	TRPC4/MOR inh 2	TRPC6 inh conf	TRPC6 act confirm	others
CN(C)S(=O)(=O)c1ccc(Cl)c(NC(=O)COc2ccccc2[N+](=O)[O-])c1	–	–	–	–	–	·	·	·	·	·	·
OC(C#CCN1CCCC1)(c1ccccc1)c1cccc(F)c1 (stereo not given)	–	-5.48	–	–	–	–	123.0%	14.0%	32.0%	96.0%	·
CC(C(=O)NCc1cccc(Cl)c1)N1C(=O)c2ccccc2C1=O (stereo not given)	–	–	–	–	–	·	·	·	·	·	·
CCOC(=O)c1[nH]ncc1CN1CCC(Cc2ccccc2)(C(=O)OCC)CC1	–	–	–	–	–	·	·	·	·	·	·
Cc1cccc(/C=N/NC(=O)NC2CCCCC2)c1	–	–	–	–	–	·	·	·	·	·	·
S=C(Nc1ccccc1)Nc1ccccc1Br	–	–	–	–	–	·	·	·	·	·	·
Cc1ccc(CNc2nc(-c3cccs3)nc3ccccc23)cc1	–	–	–	–	–	·	·	·	·	·	·
O=C1CCCN1CCCNc1nc2c(S(=O)(=O)c3ccccc3)nnn2c2ccc(Cl)cc12	–	–	–	–	–	·	·	·	·	·	·
COc1cc(/C=C(\C#N)c2nc3ccccc3[nH]2)cc(OC)c1O	–	-5.3	14	–	–	612%	–	100%	58%	–	–
CCC(=O)N/C(=N/c1nc(C)cc(C)n1)Nc1cccc(OC)c1	–	-5.78	–	–	–	–	–	–	–	–	–
OCCn1c(-c2ccc(F)cc2)csc1=Nc1ccccc1	–	-7.45	–	–	–	119.5%	–	12.5%	31.0%	74.0%	·
CCCC[n+]1ccc(-c2nc3ccc([N+](=O)[O-])cc3[nH]2)cc1	–	-6.79	–	–	–	·	·	·	·	73.0%	–	TRPC4 sel inh 2=56.0%;TRPC4 spec=-16.8%;HEK293 MPD ctr 2-1=-90.0%;HEK293 MPD ctr-1=-262.5%
CN(C)c1ccc2nc3ccc(=[N+](C)C)cc-3sc2c1	–	-14	–	–	–	-224%	132%	-36%	66%	80%	–
CCCn1c(=O)c2ccccc2n2c(SC(C)C(N)=O)nnc12 (stereo not given)	–	–	–	–	–	·	·	·	·	·	·
COc1ccc(Cc2nnc(NC(=O)CS(=O)(=O)Cc3ccccc3)s2)cc1	–	–	–	–	–	·	·	·	·	·	·
Cc1ccc2nc(Cl)c(/C=N/Nc3nc(C)cc(C)n3)c(=O)n2c1	–	-8	–	–	–	–	–	-24%	–	–	–
COc1ccc(-c2cnc(N)n2CC2CCCO2)cc1 (stereo not given)	–	–	–	–	–	·	·	·	·	·	·
CCC(C)n1c(/C=C/c2ccccc2)nc2ccccc21 (stereo not given)	–	-5.1	–	–	–	106%	–	16%	–	–	–
CC(=O)c1ccc(Nc2nc(=O)c3cccnc3s2)cc1	–	-5.78	–	–	–	-175.5%	–	-33.0%	–	–	–
Cc1c(Cl)cccc1NC(=O)[C@@H](NC(=O)c1ccccc1Cl)C(C)C	–	–	–	–	–	·	·	·	·	·	·
Cc1nc2c(C(=O)NCc3ccco3)cnn2c(C)c1Cc1ccc(F)cc1Cl	–	–	–	–	–	·	·	·	·	·	·
COc1ccc(C(=O)Nc2c(-c3ccccc3)nc3ccccn23)c(OC)c1	–	–	20	–	–	–	–	12.5%	28.0%	–	–
COc1ccc(CN2CCNC(=O)C2CC(=O)NC2CCC2)c(OC)c1 (stereo not given)	–	–	–	–	–	·	·	·	·	·	·
Cc1cccc2sc(N(CCCN(C)C)C(=O)c3ccc(Cl)s3)nc12	–	-6.61	–	–	–	·	·	·	·	67.3%	–	TRPC4 sel inh 2=42.5%;TRPC4 spec=-14.3%;HEK293 MPD ctr 2-1=–;HEK293 MPD ctr-1=–
C=CC[n+]1c(/C=C/c2ccc(OC(C)=O)c(OC)c2)ccc2ccccc21	–	-8	–	–	–	-301%	90%	-57%	65%	64%	–
CCCCCCC(=O)N/N=C1\CCCc2ccccc21	–	–	–	–	–	·	·	·	·	·	·
Cc1ccc(CNc2ccc3c(c2)nc(C)n3C)cc1	–	-8.1	–	–	–	·	·	·	·	66%	–	TRPC4 sel inh 2=50%;TRPC4 spec=-15%;HEK293 MPD ctr 2-1=–;HEK293 MPD ctr-1=-176%
CCN(CC)CCOC(=O)C1(C2CCCCC2)CCCCC1	–	-6.15	–	–	–	182.5%	77.0%	40.5%	–	76.5%	·
NS(=O)(=O)c1ccc(NN=C2CCN(Cc3ccccc3)CC2)c([N+](=O)[O-])c1	17	-5.7	–	–	–	–	–	–	–	–	–
